Test results taken from ChEMBL document CHEMBL4138204, “Polyoxygenated Steroids from the Sponge Clathria gombawuiensis” (J Nat Prod, 2017).
The source made the active and inactive calls. The rule behind the calls is not given here.

Key:
[1] = Inhibition of isocitrate lyase (unknown origin)
K562 = experiment: Cytotoxicity against human K562 cells after 72 hrs by MTT assay; assay type: functional, cell-based; details: K562, 72 h
A549 = experiment: Cytotoxicity against human A549 cells after 72 hrs by MTT assay; assay type: functional, cell-based; details: A549, 72 h
Staphylococcus aureus = experiment: Antibacterial activity against Staphylococcus aureus ATCC 6538P measured after 24 hrs; assay type: functional
Bacillus spizizenii = experiment: Antibacterial activity against Bacillus subtilis ATCC 6633 measured after 24 hrs; assay type: functional; details: ATCC 6633, 24 h
Kocuria rhizophila = experiment: Antibacterial activity against Kocuria rhizophila NBRC 12708 measured after 24 hrs; assay type: functional; details: NBRC 12708, 24 h
Salmonella typhimurium = experiment: Antibacterial activity against Salmonella enterica ATCC 14028 measured after 24 hrs; assay type: functional, Salmonella enterica subsp. enterica serovar Typhimurium; details: ATCC 14028, 24 h
Proteus hauseri = experiment: Antibacterial activity against Proteus hauseri NBRC 3851 measured after 24 hrs; assay type: functional; details: NBRC 3851, 24 h
Escherichia coli = experiment: Antibacterial activity against Escherichia coli ATCC 35270 measured after 24 hrs; assay type: functional; details: ATCC 35270, 24 h
Candida albicans = experiment: Antifungal activity against Candida albicans ATCC 10231 measured after 48 to 72 hrs; assay type: functional
Trichophyton rubrum = experiment: Antifungal activity against Trichophyton rubrum IFO 9185 measured after 48 to 72 hrs; assay type: functional
[2] = system: Trichophyton mentagrophytes; experiment: Antifungal activity against Trichophyton mentagrophytes IFO 40996 measured after 48 to 72 hrs; assay type: functional
Aspergillus fumigatus = experiment: Antifungal activity against Aspergillus fumigatus HIC 6094 measured after 48 to 72 hrs; assay type: functional
[3] = Inhibition of recombinant sortase A (unknown origin) using Dabcyl-QALPETGEE-Edans as substrate measured after 1 hr by fluorescence assay; design: species or system Bacteria
[4] = molecular target: Sodium/potassium-transporting ATPase; experiment: Inhibition of potassium-activated sodium/potassium ATPase in human placenta using 3-Omethylfluorescein phosphate as substrate measured for 90 secs by fluorescence assay
Mus musculus [5] = species on record: Mus musculus; experiment: Activation of AMPKalpha in differentiated mouse 3T3L1 cells assessed as increase in 2-NBDG uptake pretreated for 30 mins followed by 2-NBDG addition measured after 1 hr by fluorescence assay
In short: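 2-NBDG uptake in differentiated 3T3-L1 adipocytes. Cells got compounds at several concentrations, or 100 nM insulin as a positive control. After 1 h incubation, fluorescence was read at ex/em 450/535 nm. Mean ± SD (n = 3), compared with vehicle by ANOVA.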

Mus musculus [6] = species on record: Mus musculus; experiment: Activation of AMPKalpha in differentiated mouse 3T3L1 cells assessed as increase in 2-NBDG uptake at 20 uM by fluorescence microscopic analysis
In short: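 Differentiated 3T3-L1 adipocytes were treated with 20 μM compound or 100 nM insulin as a positive control, then exposed to 2-NBDG as the fluorescent glucose analogue. Uptake was imaged by fluorescence microscopy as green signal inside the cells.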

C2C12 [7] = experiment: Activation of AMPKalpha phosphorylation at Thr172 in mouse C2C12 cells at 20 uM after 30 mins by Western blot analysis; assay type: cell-based
In short: (§1)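 Differentiated mouse C2C12 skeletal myoblasts were given compounds at 20 μM, or Aicar (0.2 mM, AMPK activator), for 30 min. pAMPK (Thr172) and pACC (Ser79) were quantified by Western blot. Mean ± SD of 2–4 independent experiments, compared with vehicle by ANOVA.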

C2C12 [8] = experiment: Activation of AMPKalpha in mouse C2C12 cells assessed as increase in phosphorylation of ACC at Ser79 at 20 uM after 30 mins by Western blot analysis; assay type: cell-based; in short: as §1
C2C12 [9] = experiment: Activation of AMPKalpha phosphorylation at Thr172 in mouse C2C12 cells at 5 to 20 uM after 30 mins in presence of AMPK inhibitor dorsomorphin by Western blot analysis; assay type: cell-based
In short: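 C2C12 myoblasts were exposed to compound at 5, 10 and 20 μM for 30 min, with compound C pretreatment used to test AMPK dependence. pAMPK (Thr172) was measured by Western blot. Mean ± SD (n = 3), compared with control.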

Row | Compound | IC50 [1] [µM] | MIC (Staphylococcus aureus) [µM] | MIC (Bacillus spizizenii) [µM] | MIC (Kocuria rhizophila) [µM] | MIC (Salmonella typhimurium) [µM] | MIC (Proteus hauseri) [µM] | MIC (Escherichia coli) [µM] | MIC (Candida albicans) [µM] | MIC (Trichophyton rubrum) [µM] | MIC [2] [µM] | MIC (Aspergillus fumigatus) [µM] | IC50 [3] [µM] | IC50 [4] [µM] | Activity (Mus musculus [5]) | Activity (Mus musculus [6]) | IC50 (K562) [µM] | IC50 (A549) [µM] | Activity (C2C12 [7]) | Activity (C2C12 [8]) | Activity (C2C12 [9])
1 | CC(C)[C@H](C)[C@@H](O)[C@H](O)[C@@H](C)[C@H]1CC(=O)[C@H]2[C@@H]3[C@@H](O)[C@H](O)[C@H]4[C@H](O)[C@@H](O)CC[C@]4(C)[C@H]3CC[C@]12C | > 128 | > 128 | > 128 | > 128 | > 128 | > 128 | > 128 | > 128 | > 128 | > 128 | > 128 | > 128 | > 128 | Dose-dependent effect | Active | > 10 | > 10 | Active | Active | inactive
2 | CC(C)C[C@@H](O)[C@H](O)[C@@H](C)[C@H]1CC(=O)[C@@H]2[C@@H]3[C@@H](O)[C@H](O)[C@H]4[C@H](O)[C@@H](O)CC[C@]4(C)[C@H]3CC[C@]12C | > 128 | > 128 | > 128 | > 128 | > 128 | > 128 | > 128 | > 128 | > 128 | > 128 | > 128 | > 128 | > 128 | Dose-dependent effect | Active | > 10 | > 10 | Active | Active | 
3 | CC(C)[C@H](C)[C@@H](O)[C@H](O)[C@@H](C)[C@H]1CC(=O)[C@@H]2[C@@H]3[C@@H](O)[C@H](O)[C@H]4[C@H](O)[C@@H](O)CC[C@]4(C)[C@H]3CC[C@]12C | > 128 | > 128 | > 128 | > 128 | > 128 | > 128 | > 128 | > 128 | > 128 | > 128 | > 128 | > 128 | > 128 | Dose-dependent effect | Active | > 10 | > 10 | Active | Active | 
4 | CC(C)[C@H](C)[C@@H](O)[C@H](O)[C@@H](C)[C@H]1CC(=O)[C@@H]2[C@@H]3[C@@H](OS(=O)(=O)O)[C@H](O)[C@H]4[C@H](O)[C@@H](O)CC[C@]4(C)[C@H]3CC[C@]12C | > 128 | > 128 | > 128 | > 128 | > 128 | > 128 | > 128 | > 128 | > 128 | > 128 | > 128 | > 128 | > 128 |  |  | > 10 | > 10 | Active | Active | 

Further lines, with some results ahead:

Row | IC50 [1] [µM] | MIC (Staphylococcus aureus) [µM] | MIC (Bacillus spizizenii) [µM] | MIC (Kocuria rhizophila) [µM] | MIC (Salmonella typhimurium) [µM] | MIC (Proteus hauseri) [µM] | MIC (Escherichia coli) [µM] | MIC (Candida albicans) [µM] | MIC (Trichophyton rubrum) [µM] | MIC [2] [µM] | MIC (Aspergillus fumigatus) [µM] | IC50 [3] [µM] | IC50 [4] [µM] | Activity (Mus musculus [5]) | Activity (Mus musculus [6]) | Compound | IC50 (K562) [µM] | IC50 (A549) [µM] | Activity (C2C12 [7]) | Activity (C2C12 [8]) | Activity (C2C12 [9])
5 | > 128 | > 128 | > 128 | > 128 | > 128 | > 128 | > 128 | > 128 | > 128 | > 128 | > 128 | > 128 | > 128 | Dose-dependent effect | Active | CC(C)[C@H](C)[C@@H](O)C[C@@H](C)[C@H]1CC(=O)[C@H]2[C@@H]3[C@@H](O)[C@H](O)[C@H]4[C@H](O)[C@@H](O)CC[C@]4(C)[C@H]3CC[C@]12C | > 10 | > 10 | Active | Active | 
6 | > 128 | > 128 | > 128 | > 128 | > 128 | > 128 | > 128 | > 128 | > 128 | > 128 | > 128 | > 128 | > 128 |  |  | CC(C)C[C@H](O)C[C@@H](C)[C@H]1CC(=O)[C@@H]2[C@@H]3[C@@H](O)[C@H](O)[C@H]4[C@H](O)[C@@H](O)CC[C@]4(C)[C@H]3CC[C@]12C | > 10 | > 10 | Active | Active | 
7 | > 128 | > 128 | > 128 | > 128 | > 128 | > 128 | > 128 | > 128 | > 128 | > 128 | > 128 | > 128 | > 128 | Dose-dependent effect | Active | CC(C)[C@@H](CC[C@@H](C)[C@H]1CC(=O)[C@@H]2[C@@H]3[C@@H](O)[C@H](O)[C@H]4C[C@@H](O)CC[C@]4(C)[C@H]3CC[C@]12C)[C@@H](C)O | > 10 | > 10 | Active | Active | 
